One molecule from ChEMBL document CHEMBL3259611, “Suppression of inflammatory responses by handelin, a guaianolide dimer from Chrysanthemum boreale, via downregulation of NF-κB signaling and pro-inflammatory cytokine production” (J Nat Prod, 2014) can be followed below.

Test [1] deals with Transcription factor p65 (Mus musculus) (UniProt Q04207). Kind of test: Inhibition of LPS-induced NFkappaB P65 protein nuclear translocation in mouse RAW264.7 cells at 20 uM after 30 mins by Western blotting analysis relative to control. It is filed as cell-based. The method, boiled down:
(§1)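 Macrophages were exposed to compound for 30 min before LPS stimulation, with proteins extracted 30 min later. Nuclear extracts were prepared in Tris/KCl/NP-40 lysis buffer, then 420 mM NaCl buffer, and the cytosolic fraction was kept for IκB-α. Western blot on PVDF with ECL detection. Tests in triplicate; representative of three separate experiments.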

Test [2] deals with RAW264.7. Kind of test: Antiinflammatory activity in mouse RAW264.7 cells assessed as inhibition of LPS-induced COX2 mRNA expression at 10 uM after 5 hrs by RT-PCR analysis relative to control. It is filed as functional. The method, boiled down:
(§2)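 RAW 264.7 cells exposed to 1 μg/mL LPS with or without compound for 5 h. Total RNA was analysed by RT-PCR: 25−30 cycles with annealing at 55 °C. Products were separated on 2% agarose gel with SYBR-Safe staining. Experiments in triplicate.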

For test [3], the system named is RAW264.7. The test can be described thus: Antiinflammatory activity in mouse RAW264.7 cells assessed as inhibition LPS-induced TNF-alpha protein expression after 4 hrs by Western blotting analysis. Type of test: functional, cell-based. The method, boiled down: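 RAW 264.7 cells stimulated with LPS (1 μg/mL) with or without compound for 4 h. Lysates were resolved by 6−15% SDS-PAGE and blotted to PVDF. Blocked in 5% milk/PBST, primary antibody overnight at 4 °C, secondary antibody 2 h, detected by ECL. Triplicate, representative of three experiments.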

For test [4], the system named is RAW264.7. The test can be described thus: Antiinflammatory activity in mouse RAW264.7 cells assessed as inhibition of LPS-induced iNOS mRNA expression at 10 uM after 5 hrs by RT-PCR analysis relative to control. Type of test: functional. The method, boiled down:
as §2

Test [5] relates to Mus musculus. The test can be described thus: Antiinflammatory activity in ICR mouse ear edema model assessed as inhibition of TPA-induced iNOS protein expression in ear tissue at 10 to 20 mg/kg, po administered 30 mins prior to TPA challenge measured after 4 hrs by Western blotting analysis relative to vehicle-treated control. It is filed as functional, organism-based. The method, boiled down: (§3)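 ICR mice (male, 18−20 g, 5 weeks old) dosed orally 30 min before TPA (1.0 μg in 20 μL acetone) was applied to inner and outer surfaces of the right ear. Killed by cervical dislocation after 4 h. Edema taken as the weight of a 5 mm punch biopsy of the right ear over the left. Ear homogenates were Western blotted for iNOS, COX-2 and IL-1β.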

Test [6] deals with RAW264.7. The test can be described thus: Inhibition of LPS-induced NFkappaB transcriptional activity in mouse RAW264.7 cells assessed as reduction of phosphorylated IkappaB-alpha level at 40 uM after 30 mins by Western blotting analysis relative to control. Type of test: cell-based. The method, boiled down: as §1
The test system of test [7] is RAW264.7. Kind of test: Antiinflammatory activity in mouse RAW264.7 cells assessed as inhibition of LPS-induced nitric oxide production administered 30 mins prior to LPS challenge measured after 20 hrs by Griess assay. It is filed as functional, cell-based. The method, boiled down: (§4)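 RAW 264.7 cells at 3 × 10^5 cells/mL in phenol red-free 10% FBS DMEM, pretreated for 30 min, then given 1 μg/mL LPS for 20 h. Nitrite in the medium was read by Griess reaction at 540 nm against a sodium nitrite standard curve. % inhibition was calculated versus vehicle control, and IC50 by nonlinear regression. Mean ± SD of triplicates.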

The test system of another test is Rattus norvegicus. The test can be described thus: Antiinflammatory activity in rat paw edema model assessed as inhibition of carrageenan-induced iNOS protein expression in paw tissue at 20 mg/kg, po administered 30 mins prior to carrageenan challenge measured after 6 hrs by Western blotting analysis relative to vehicle-treated control. It is filed as functional, organism-based. Also on record: dose 20 mg/kg. The method, boiled down:
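SD rats received compound orally in 0.5% CMC-Na 30 min before subplantar injection of 0.1 mL 1% carrageenan in saline. Paws were removed at 6 h, homogenized, and iNOS, COX-2 and IL-1β were assessed by Western blot. Triplicate, representative of three experiments.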

In test [8] the test system is RAW264.7. Kind of test: Antiinflammatory activity in mouse RAW264.7 cells assessed as inhibition of LPS-induced iNOS protein expression at 20 uM after 16 hrs by Western blotting analysis relative to control. Type of test: functional. The method, boiled down: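 RAW 264.7 cells given LPS (1 μg/mL) with or without compound for 16 h. Cell lysates were Western blotted for iNOS and COX-2 (6−15% SDS-PAGE, PVDF, ECL detection). Performed in triplicate.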

In test [9] the test system is RAW264.7. Kind of test: Antiinflammatory activity in mouse RAW264.7 cells assessed as inhibition LPS-induced IL-1beta mRNA expression at 10 uM after 4 hrs by RT-PCR analysis relative to control. It is filed as functional. The method, boiled down:
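RAW 264.7 cells stimulated with LPS (1 μg/mL) with or without compound for 4 h. Total RNA was isolated and cytokine mRNA was analysed by RT-PCR: 94 °C 4 min, then 25−30 cycles of 94/55/72 °C for 30 s each, then 72 °C 5 min. Products were run on 2% agarose and stained with SYBR-Safe. Triplicate, representative of three experiments.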

The test system of test [10] is Mus musculus. Kind of test: Antiinflammatory activity in ICR mouse ear edema model assessed as inhibition of TPA-induced COX2 protein expression in ear tissue at 10 to 20 mg/kg, po administered 30 mins prior to TPA challenge measured after 4 hrs by Western blotting analysis relative to vehicle-treated control. It is filed as functional, organism-based. The method, boiled down: as §3

Test [11] has as its system Mus musculus. The test can be described thus: Antiinflammatory activity in ICR mouse ear edema model assessed as inhibition of TPA-induced ear edema at 10 mg/kg, po administered 30 mins prior to TPA challenge measured after 4 hrs relative to vehicle-treated control. It is filed as functional. The method, boiled down:
as §3

The target of test [12] is MAP kinase p38 (Mus musculus) (UniProt P47811+O08911+Q9WUI1+Q9Z1B7). The test can be described thus: Inhibition LPS-induced p38 kinase phosphorylation in mouse RAW264.7 cells at 10 to 40 uM administered 30 mins prior to LPS challenge measured after 30 mins by Western blotting analysis. It is filed as cell-based. The method, boiled down: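 RAW 264.7 cells pretreated with compound for 30 min, then stimulated with LPS for an additional 30 min. Lysates resolved by 6−15% SDS-PAGE and blotted to PVDF. Primary antibodies were applied overnight at 4 °C and secondary antibodies for 2 h at room temperature. Detection by ECL. Tests in triplicate; blots representative of three separate experiments.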

Test [13] deals with RAW264.7. Kind of test: Antiinflammatory activity in mouse RAW264.7 cells assessed as inhibition of LPS-induced nitric oxide production at 20 uM administered 30 mins prior to LPS challenge measured after 20 hrs by Griess assay relative to control. It is filed as functional. The method, boiled down:
as §4

The subject of test [14] is RAW264.7. The test can be described thus: Antiinflammatory activity in mouse RAW264.7 cells assessed as inhibition of LPS-induced PGE2 production administered 1 hr prior to LPS challenge measured after 20 hrs by EIA relative to control. It is filed as functional, cell-based. The method, boiled down:
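RAW 264.7 cells plated at 3 × 10^5 cells/mL, pretreated with compound for 1 h, then stimulated with 1 μg/mL LPS for 20 h. PGE2 in the supernatant was measured by immunoassay kit. Mean ± SD of triplicates.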

Activity calls are given as the source filed them. No cut-off for these calls is given here.

Transcription factor p65 (Mus musculus), sequence (Q04207 whole entry): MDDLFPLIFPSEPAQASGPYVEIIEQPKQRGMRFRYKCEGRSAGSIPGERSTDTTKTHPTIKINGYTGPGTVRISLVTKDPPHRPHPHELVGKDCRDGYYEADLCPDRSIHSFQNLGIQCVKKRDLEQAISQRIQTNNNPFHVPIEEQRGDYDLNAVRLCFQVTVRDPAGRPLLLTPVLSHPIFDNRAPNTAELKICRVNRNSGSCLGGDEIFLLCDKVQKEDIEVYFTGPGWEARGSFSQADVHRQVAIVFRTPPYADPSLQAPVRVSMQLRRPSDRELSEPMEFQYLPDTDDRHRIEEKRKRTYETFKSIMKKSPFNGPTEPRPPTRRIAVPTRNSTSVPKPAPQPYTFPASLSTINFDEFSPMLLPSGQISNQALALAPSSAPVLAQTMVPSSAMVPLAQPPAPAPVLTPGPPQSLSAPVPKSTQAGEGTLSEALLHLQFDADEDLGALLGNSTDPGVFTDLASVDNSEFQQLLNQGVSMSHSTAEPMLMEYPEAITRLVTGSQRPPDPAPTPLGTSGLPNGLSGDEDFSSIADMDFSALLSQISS

In the case of `C=C1C(=O)O[C@@H]2[C@@H]3[C@@]4(C=C[C@@]3(C)[C@]3(C4)C(=O)O[C@@H]4[C@H]5C(C)=CC[C@H]5[C@](C)(O)C[C@H](OC(C)=O)[C@H]43)[C@](C)(O)CC[C@@H]12`, the fold change (FC) in test [1] is 0.63; with RAW264.7 [2], 0.63; in the test on RAW264.7 [4], 0.74; with RAW264.7 [6] it was 0.44; in the test with RAW264.7 [8], 0.29; in the test with RAW264.7 [9] it was 0.26. In addition, the inhibition result in the test with RAW264.7 [3], in the test on RAW264.7 [7] and in the test on RAW264.7 [14] was “Dose-dependent effect” in each case. For the same molecule, the inhibition result in the test with Mus musculus [5], in the test with Rattus norvegicus, in the test with RAW264.7 [9] and with Mus musculus [10] was “Active” throughout. Also, the concentration for half-maximal inhibition (IC50) in the test with RAW264.7 [7] worked out at 6.7 µM; in the test on RAW264.7 [14], 14.3 µM. Besides, the inhibition in vivo at 10 mg/kg in the test on Mus musculus [11] stood at 43%. For the same molecule, the inhibition result in test [12] is “inactive”. For the same molecule, the “inhibition (INH)” value in the test with RAW264.7 [13] is on record as over 84%.
